Reference: ChEMBL document CHEMBL1134949, “New irreversible adenosine A(1) antagonists based on FSCPX” (Bioorg Med Chem Lett, 2002)
Values joined by “and” are separate entries in the source; they are usually repeats but may differ in a detail not shown here. Equal entries are not always repeated.

Columns and labels:
[1] = Inhibitory concentration against [3H]DPCPX binding to Adenosine A1 receptor from DDT1 MF2 cells
[2] = Equilibrium dissociation constant for [3H]DPCPX binding to Adenosine A1 receptor from DDT1 MF2 cell membranes
[3] = target: T1, Adenosine receptor A1 (Homo sapiens) (UniProt P30542); assay: Percentage loss of [3H]DPCPX binding to Adenosine A1 receptor in the presence of Xanthine derivative at 100 nM from DDT1 MF2 cells; format: cell-based
T1 sequence (whole entry): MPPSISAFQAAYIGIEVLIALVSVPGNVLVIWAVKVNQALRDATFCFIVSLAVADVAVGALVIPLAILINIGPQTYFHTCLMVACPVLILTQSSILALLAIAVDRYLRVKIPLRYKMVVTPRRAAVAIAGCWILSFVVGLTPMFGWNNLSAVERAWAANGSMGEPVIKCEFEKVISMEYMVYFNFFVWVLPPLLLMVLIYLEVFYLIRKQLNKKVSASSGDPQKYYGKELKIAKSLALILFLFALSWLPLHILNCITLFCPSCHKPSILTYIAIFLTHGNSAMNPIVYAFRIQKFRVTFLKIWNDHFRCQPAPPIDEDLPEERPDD
How it was run: (§1)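 DDT1 MF-2 cells preincubated with or without antagonist (5 or 100 nM) for 30 min at 30 °C, then 10 cell wash cycles to remove unbound ligand. Membranes then prepared and assayed for [3H]DPCPX Bmax and KD. Receptor loss is the reduction in Bmax versus control. Mean ± SE, n = 3-6.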

[4] = target: T1, Adenosine receptor A1 (Homo sapiens); assay: Percentage loss of [3H]-DPCPX binding to Adenosine A1 receptor in the presence of Xanthine derivative at 5 nM from DDT1 MF2 cells; format: cell-based
How it was run: as §1

Structure (SMILES) | IC50 [1] [nM] | Kd [2] | Loss [3] [%] | Loss [4] [%]
CCCn1c(=O)c2nc(C3CCCC3)[nH]c2n(CCCNC(=O)c2ccc(S(=O)(=O)F)cc2)c1=O | 21 | 0.36 nM and 0.31 nM | – | –
CCCn1c(=O)c2nc(C3CCCC3)[nH]c2n(CCCCC(=O)c2ccc(S(=O)(=O)F)cc2)c1=O | – | – | 73 | 51
CCCn1c(=O)c2nc(C3CCCCC3)[nH]c2n(CCCCC(=O)c2ccc(S(=O)(=O)F)cc2)c1=O | – | – | 78 | 56
CCCn1c(=O)c2nc(C3CC4CCC3C4)[nH]c2n(CCCCC(=O)c2ccc(S(=O)(=O)F)cc2)c1=O (stereo not drawn) | – | – | 81 | 50
